Experimental data as given in ChEMBL document CHEMBL2311478, “Macrolactonolides: a novel class of anti-inflammatory compounds” (Bioorg Med Chem, 2013).
pEC50: −log10 of the molar value. Converted amounts (≈) assume the structure as drawn. The source made the active and inactive calls. The rule behind the calls is not given here.

Legend:
PBMC [1] = experiment: Antiinflammatory activity in human PBMC assessed as inhibition of PHA-induced MCP-1 production after 24 hrs; type: functional, cell-based
Procedure, shortened: (§1)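 Thawed cryopreserved human PBMCs were preincubated 1 h at 37 °C, 5% CO2, then exposed to test compound for 1 h before LPS, anti-CD3 or PHA stimulation. Supernatants were collected at 6, 24 or 48 h according to each cytokine's peak, and cytokines quantified by Luminex multiplex bead assay. 10-point titration starting at 20 µM, in duplicate, with constant DMSO. Parallel Alamar Blue cytotoxicity check under 48 h PHA.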

[2] = Half life in Balb/c mouse plasma at 2 mg/kg, administered intranasally; type: ADME, organism-based; set-up: dose 2 mg/kg; details: inhaled or intranasal
Procedure, shortened: (§2)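 Male Balb/c mice (21–25 g) dosed intranasally with freshly prepared formulation in 1% DMSO plus 0.125% CMC. Terminal bleeding and lung collection from 5 min to 72 h. K2EDTA blood taken as blood aliquots or spun for plasma. Lung homogenised 1:5 in water. Samples were protein-precipitated with acetonitrile/methanol (2:1) plus roxithromycin internal standard and quantified by LC–MS/MS. LLOQ 0.5 ng/mL (blood/plasma) and 2.5 ng/mL (lung).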

PBMC [3] = experiment: Antiinflammatory activity in human PBMC assessed as inhibition of PHA-induced IL-3 production after 48 hrs; type: functional, cell-based; procedure, shortened: as §1
Rattus norvegicus [4] = experiment: Antiinflammatory activity against ovalbumin-induced airway allergic Brown-Norway rat model assessed as decrease of neutrophils in bronchoalveolar lavage fluid at 32 mg/kg administered intranasally as dry powder measured on day 29 after ovalbumin challenge; type: functional, organism-based; set-up: dose 32 mg/kg
Procedure, shortened: (§3)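 Brown-Norway rats sensitised by OVA injection on day 1, boosted on days 14 and 20. Treatment with 32 mg/kg or air control on day 27, followed 1 h later by 60 min OVA inhalation challenge. BAL cells differentiated about 48 h post-challenge (day 29). Comparison was against a sensitised, challenged, untreated group. Mean + SD, n = 10, Dunnett test.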

PBMC [5] = experiment: Antiinflammatory activity in human PBMC assessed as inhibition of PHA-induced IL-1beta production after 6 hrs; type: functional, cell-based; procedure, shortened: as §1
[6] = Ratio of drug AUC lung to blood in Balb/c mouse at 2 mg/kg, administered intranasally; details: lung and blood, inhaled or intranasal
Escherichia coli = experiment: Antibacterial activity against Escherichia coli ATCC 25922 by broth microdilution method; type: functional
Procedure, shortened: (§4)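 CLSI broth microdilution with double dilutions in 96-well plates. For streptococci, 5% horse serum replaced lysed blood in the medium. Inocula were grown on Columbia agar with 5% sheep blood for streptococci, Mueller–Hinton chocolate agar for H. influenzae, and Mueller–Hinton agar for staphylococci. Read-out is MIC in mg/L.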

PBMC [7] = experiment: Antiinflammatory activity in human PBMC assessed as inhibition of PHA-induced IL-4 production after 24 hrs; type: functional, cell-based; procedure, shortened: as §1
PBMC [8] = experiment: Antiinflammatory activity in human PBMC assessed as inhibition of PHA-induced IL-6 production after 6 hrs; type: functional, cell-based; procedure, shortened: as §1
Staphylococcus aureus [9] = experiment: Antibacterial activity against Staphylococcus aureus ATCC 13709 by broth microdilution method; type: functional; procedure, shortened: as §4
PBMC [10] = experiment: Antiinflammatory activity in human PBMC assessed as inhibition of PHA-induced IL-5 production after 48 hrs; type: functional, cell-based; procedure, shortened: as §1
[11] = Cmax in Balb/c mouse plasma at 2 mg/kg, administered intranasally; type: ADME, organism-based; set-up: route nasal, dose 2 mg/kg; details: inhaled or intranasal; procedure, shortened: as §2
PBMC [12] = experiment: Antiinflammatory activity in human PBMC assessed as inhibition of LPS-induced TNFalpha production after 6 hrs; type: functional, cell-based; procedure, shortened: as §1
Streptococcus pneumoniae [13] = experiment: Antibacterial activity against constitutive-resistant to macrolide, licosamide and streptogramin Streptococcus pneumoniae 58 Spain by broth microdilution method; type: functional
Procedure, shortened: (§5)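 MICs by CLSI broth microdilution with double dilutions, except that Streptococcus medium used 5% horse serum in place of lysed blood. Bacteria were pre-grown on Columbia agar with 5% sheep blood (streptococci) or Mueller–Hinton agar (staphylococci).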

PBMC [14] = experiment: Antiinflammatory activity in human PBMC assessed as inhibition of PHA-induced IFNgamma production after 24 hrs; type: functional, cell-based; procedure, shortened: as §1
Rattus norvegicus [15] = experiment: Antiinflammatory activity against ovalbumin-induced airway allergic Brown-Norway rat model assessed as decrease of total cell in bronchoalveolar lavage fluid at 32 mg/kg administered intranasally as dry powder measured on day 29 after ovalbumin challenge (reference value: 53.1%); type: functional, Lung; set-up: scale not given: the % may be the effect or the level left
Rattus norvegicus [16] = experiment: Antiinflammatory activity against ovalbumin-induced airway allergic Brown-Norway rat model assessed as decrease of eosinophil peroxidase activity in bronchoalveolar lavage fluid at 32 mg/kg administered intranasally as dry powder measured on day 29 after ovalbumin challenge; type: functional, Lung; set-up: scale not given: the % may be the effect or the level left
Staphylococcus aureus [17] = experiment: Antibacterial activity against inducible-resistant to macrolide, licosamide and streptogramin Staphylococcus aureus 90265/97 by broth microdilution method; type: functional; procedure, shortened: as §5
PBMC [18] = experiment: Antiinflammatory activity in human PBMC assessed as inhibition of PHA-induced IL-10 production after 48 hrs; type: functional, cell-based; procedure, shortened: as §1
Streptococcus pyogenes = experiment: Antibacterial activity against erythromycin susceptible Streptococcus pyogenes 3565 by broth microdilution method; type: functional; procedure, shortened: as §4
PBMC [19] = experiment: cells; type: functional, cell-based; details: Homo sapiens, 48 h
PBMC [20] = experiment: Antiinflammatory activity in human PBMC assessed as inhibition of anti-CD3-induced IL-12p70 production after 48 hrs; type: functional, cell-based; procedure, shortened: as §1
Staphylococcus aureus [21] = experiment: Antibacterial activity against efflux mediated macrolide-resistant Staphylococcus aureus PK1 by broth microdilution method; type: functional; procedure, shortened: as §5
PBMC [22] = experiment: Antiinflammatory activity in human PBMC assessed as inhibition of anti-CD3-induced TNFalpha production after 48 hrs; type: functional, cell-based; procedure, shortened: as §1
Streptococcus pneumoniae [23] = experiment: Antibacterial activity against inducible-resistant to macrolide, licosamide and streptogramin Streptococcus pneumoniae 134 GR-M by broth microdilution method; type: functional; procedure, shortened: as §5
Enterococcus faecalis = experiment: Antibacterial activity against Enterococcus faecalis ATCC 29213 by broth microdilution method; type: functional; procedure, shortened: as §4
[24] = Half life in Balb/c mouse blood at 2 mg/kg, administered intranasally; type: ADME, organism-based; set-up: dose 2 mg/kg; details: whole blood, inhaled or intranasal; procedure, shortened: as §2
PBMC [25] = experiment: Antiinflammatory activity in human PBMC assessed as inhibition of LPS-induced IL-1beta production after 6 hrs; type: functional, cell-based; procedure, shortened: as §1
Moraxella catarrhalis = experiment: Antibacterial activity against Moraxella catarrhalis ATCC 23246 by broth microdilution method; type: functional; procedure, shortened: as §4
Rattus norvegicus [26] = experiment: Antiinflammatory activity against ovalbumin-induced airway allergic Brown-Norway rat model assessed as decrease of macrophages in bronchoalveolar lavage fluid at 32 mg/kg administered intranasally as dry powder measured on day 29 after ovalbumin challenge; type: functional, organism-based; set-up: dose 32 mg/kg; details: Lung; procedure, shortened: as §3
PBMC [27] = experiment: Antiinflammatory activity in human PBMC assessed as inhibition of PHA-induced IL-2 production after 48 hrs; type: functional, cell-based; procedure, shortened: as §1
Rattus norvegicus [28] = experiment: Antiinflammatory activity against ovalbumin-induced airway allergic Brown-Norway rat model assessed as decrease of eosinophil peroxidase activity in bronchoalveolar lavage fluid at 11 mg/kg administered intranasally as dry powder measured on day 29 after ovalbumin challenge; type: functional, Lung; set-up: scale not given: the % may be the effect or the level left

**Q.** With `CC[C@H]1OC(=O)[C@H](C)[C@@H](O[C@H]2C[C@@](C)(OC)[C@@H](O)[C@H](C)O2)[C@H](C)[C@@H](O[C@@H]2O[C@H](C)C[C@H](N(C)C)[C@H]2O)[C@](C)(O)C[C@@H](C)CN(CCCNC(=O)[C@H]2[C@H](C)C[C@H]3[C@@H]4CCC5=CC(=O)C=C[C@]5(C)[C@@]4(F)[C@@H](O)C[C@@]32C)[C@H](C)[C@@H](O)[C@]1(C)O` as the compound, how does the pEC50 (PBMC [1]) read?
**A.** 4.72

**Q.** What about the half-life [2] of the same compound?
**A.** 54 min

**Q.** What about the pEC50 (PBMC [3]) of the same compound?
**A.** 5.90

**Q.** What about the Activity (Rattus norvegicus [4]) of the same compound?
**A.** Active

**Q.** And the pEC50 (PBMC [5])?
**A.** 4.86

**Q.** What about the lung-to-blood AUC ratio [6] of the same compound?
**A.** 53

**Q.** And the MIC (Escherichia coli)?
**A.** > 64 µg/mL

**Q.** And the pEC50 (PBMC [7])?
**A.** 6.68

**Q.** What about the pEC50 (PBMC [8]) of the same compound?
**A.** 5.39

**Q.** And the MIC (Staphylococcus aureus [9])?
**A.** 8 µg/mL (≈ 7.04 µM)

**Q.** And the pEC50 (PBMC [10])?
**A.** 6.22

**Q.** And the Cmax [11]?
**A.** 223 ng/mL

**Q.** What about the pEC50 (PBMC [12]) of the same compound?
**A.** 5.52

**Q.** What about the MIC (Streptococcus pneumoniae [13]) of the same compound?
**A.** 64 µg/mL (≈ 56.3 µM)

**Q.** And the pEC50 (PBMC [14])?
**A.** 7.17

**Q.** What about the Activity (Rattus norvegicus [15]) of the same compound?
**A.** 43.6%

**Q.** And the Activity (Rattus norvegicus [16])?
**A.** 50%

**Q.** What about the MIC (Staphylococcus aureus [17]) of the same compound?
**A.** > 64 µg/mL

**Q.** And the pEC50 (PBMC [18])?
**A.** 5.29

**Q.** What about the MIC (Streptococcus pyogenes) of the same compound?
**A.** 0.25 µg/mL (≈ 0.22 µM)

**Q.** And the pEC50 (PBMC [19])?
**A.** 6.96

**Q.** And the pEC50 (PBMC [20])?
**A.** 7.77

**Q.** And the MIC (Staphylococcus aureus [21])?
**A.** > 64 µg/mL

**Q.** What about the pEC50 (PBMC [22]) of the same compound?
**A.** 7.43

**Q.** And the MIC (Streptococcus pneumoniae [23])?
**A.** > 64 µg/mL

**Q.** What about the MIC (Enterococcus faecalis) of the same compound?
**A.** 64 µg/mL (≈ 56.3 µM)

**Q.** What about the half-life [24] of the same compound?
**A.** 54 min

**Q.** And the pEC50 (PBMC [25])?
**A.** < 4.70

**Q.** What about the MIC (Moraxella catarrhalis) of the same compound?
**A.** 8 µg/mL (≈ 7.04 µM)

**Q.** And the Activity (Rattus norvegicus [26])?
**A.** Active

**Q.** And the pEC50 (PBMC [27])?
**A.** < 4.70

**Q.** And the Activity (Rattus norvegicus [28])?
**A.** 12%
